One assay deals with Substance-P receptor (Homo sapiens, UniProt P25103). The assay is described as follows: Antagonist activity at human recombinant NK1 receptor expressed in CHO cells assessed as inhibition of substance P-induced intracellular calcium mobilization.
Assay [1] has as its target T1, Mu-type opioid receptor (Homo sapiens, UniProt P35372). The experiment in a line: Antagonist activity at human recombinant mu opioid receptor expressed in CHO cells coexpressing alphaqi5 assessed as inhibition of dermorphin-induced intracellular calcium mobilization at up to 10 uM. The format is functional, cell-based. The method, boiled down:
(§1)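 Calcium mobilization in human receptor cells. NK-1, B2 and UT recombinant in CHO. MOP, DOP, KOP and NOP in CHO cells carrying chimeric Gαqi5. Native PAR2 in A549 cells. […] Mean ± SEM of three experiments in duplicate.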

Assay [2] has as its target T2, B2 bradykinin receptor (Homo sapiens) (UniProt P30411).
T2 sequence (whole entry): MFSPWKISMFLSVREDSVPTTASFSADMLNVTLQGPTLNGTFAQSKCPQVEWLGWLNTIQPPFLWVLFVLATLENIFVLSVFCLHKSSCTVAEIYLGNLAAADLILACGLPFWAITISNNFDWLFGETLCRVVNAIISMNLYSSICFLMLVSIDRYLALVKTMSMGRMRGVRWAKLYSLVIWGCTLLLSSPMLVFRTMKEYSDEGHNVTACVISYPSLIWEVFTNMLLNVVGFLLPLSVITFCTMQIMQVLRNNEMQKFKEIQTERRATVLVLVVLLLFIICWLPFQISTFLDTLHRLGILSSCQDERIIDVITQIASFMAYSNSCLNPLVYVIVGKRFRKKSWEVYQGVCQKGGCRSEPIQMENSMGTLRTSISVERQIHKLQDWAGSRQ
The assay is described as follows: Antagonist activity at human recombinant bradykinin 2 receptor expressed in CHO cells assessed as inhibition of bradykinin-induced intracellular calcium mobilization at up to 10 uM. The format is functional, cell-based. In outline:
as §1

Assay [3] deals with T3, Neuropeptide S receptor (Mus musculus) (UniProt Q8BZP8).
T3 sequence (whole entry): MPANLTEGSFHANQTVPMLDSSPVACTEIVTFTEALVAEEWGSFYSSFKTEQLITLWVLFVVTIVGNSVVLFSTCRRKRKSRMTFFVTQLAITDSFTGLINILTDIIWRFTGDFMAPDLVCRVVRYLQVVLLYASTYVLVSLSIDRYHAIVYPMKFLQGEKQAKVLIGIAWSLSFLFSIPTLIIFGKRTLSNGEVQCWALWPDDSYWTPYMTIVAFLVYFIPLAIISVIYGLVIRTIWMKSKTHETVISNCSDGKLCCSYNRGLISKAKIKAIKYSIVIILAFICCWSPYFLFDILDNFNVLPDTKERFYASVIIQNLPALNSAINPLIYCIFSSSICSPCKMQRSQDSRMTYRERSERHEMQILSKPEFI
The experiment in a line: Agonist activity at mouse NPSR expressed in HEK293 cells up to 10 uM by calcium mobilization assay. It is filed as functional, cell-based. The method, boiled down:
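HEK293 cells stably expressing mouse NPSR; intracellular calcium mobilization measured after peptide addition, concentration-response curves giving pEC50 and Emax as % over basal. Mean of at least four separate experiments performed in duplicate.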

Assay [4] addresses T4, Delta-type opioid receptor (Homo sapiens, UniProt P41143). The assay is described as follows: Antagonist activity at human recombinant delta opioid receptor expressed in CHO cells coexpressing alphaqi5 assessed as inhibition of DPDPE-induced intracellular calcium mobilization at up to 10 uM. The format is functional, cell-based. In outline: (§2)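 Calcium mobilization in human receptor cells. NK-1, B2 and UT recombinant in CHO. MOP, DOP, KOP and NOP in CHO cells carrying chimeric Gαqi5. Native PAR2 in A549 cells. Mean ± SEM of three experiments in duplicate.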

In assay [5] the target is T5, Kappa-type opioid receptor (Homo sapiens, UniProt P41145). The assay is described as follows: Antagonist activity at human recombinant kappa opioid receptor expressed in CHO cells coexpressing alphaqi5 assessed as inhibition of dynorphin A-induced intracellular calcium mobilization at up to 10 uM. It is filed as functional, cell-based. The method, boiled down:
as §1

A further assay deals with T6, Urotensin-2 receptor (Homo sapiens, UniProt Q9UKP6).
T6 sequence (Q9UKP6 whole entry): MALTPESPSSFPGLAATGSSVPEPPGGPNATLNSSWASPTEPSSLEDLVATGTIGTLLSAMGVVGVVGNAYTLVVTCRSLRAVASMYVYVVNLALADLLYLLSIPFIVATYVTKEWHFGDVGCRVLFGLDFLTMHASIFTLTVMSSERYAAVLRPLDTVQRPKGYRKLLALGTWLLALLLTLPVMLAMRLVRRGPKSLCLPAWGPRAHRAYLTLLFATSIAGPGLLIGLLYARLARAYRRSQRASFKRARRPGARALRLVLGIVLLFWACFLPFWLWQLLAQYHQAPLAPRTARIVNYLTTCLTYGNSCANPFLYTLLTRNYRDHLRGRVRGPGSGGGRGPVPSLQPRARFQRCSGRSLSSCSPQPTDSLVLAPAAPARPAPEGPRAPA
The experiment in a line: Antagonist activity at human recombinant urotensin 2 receptor expressed in CHO cells assessed as inhibition of urotensin 2-induced intracellular calcium mobilization. It is filed as functional, cell-based.

Assay [6] addresses T3, Neuropeptide S receptor (Mus musculus). The experiment in a line: Antagonist activity at mouse NPSR expressed in HEK293 cells assessed as inhibition of NPS-induced response. The format is functional, cell-based. In outline:
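HEK293 cells stably expressing mouse NPSR, calcium mobilization. Inhibition response curves to test peptides against 30 nM NPS, run at 37 °C with three up-and-down mixing cycles right after antagonist injection to aid diffusion. Mean of at least four separate experiments performed in duplicate.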

The target in assay [7] is T5, Kappa-type opioid receptor. The experiment in a line: Antagonist activity at human recombinant kappa opioid receptor expressed in CHO cells coexpressing alphaqi5 assessed as inhibition of dynorphin A-induced intracellular calcium mobilization. The format is functional, cell-based. In outline:
as §2

A further assay has as its target Nociceptin receptor (Homo sapiens, UniProt P41146). The assay is described as follows: Antagonist activity at human recombinant NOP receptor expressed in CHO cells coexpressing alphaqi5 assessed as inhibition of N/OFQ-induced intracellular calcium mobilization. It is filed as functional, cell-based.
Assay [8] addresses T3, Neuropeptide S receptor (Mus musculus). The assay is described as follows: Antagonist activity at mouse NPSR expressed in HEK293 cells assessed as inhibition of NPS-induced increase in intracellular calcium mobilization by Schild analysis at room temperature. The format is functional, cell-based. In outline:
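Schild-type experiment in HEK293 cells expressing mouse NPSR by calcium mobilization, using NPS concentration-response curves with added antagonist, run under the earlier conditions without 37 °C and without post-injection mixing.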

Assay [9] addresses T1, Mu-type opioid receptor. The assay is described as follows: Antagonist activity at human recombinant mu opioid receptor expressed in CHO cells coexpressing alphaqi5 assessed as inhibition of dermorphin-induced intracellular calcium mobilization. It is filed as functional, cell-based.
Assay [10] has as its target T3, Neuropeptide S receptor (Mus musculus). The assay is described as follows: Antagonist activity at mouse NPSR expressed in HEK293 cells assessed as inhibition of NPS-induced response by Schild analysis. It is filed as functional, cell-based. The method, boiled down: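 Calcium mobilization in HEK293 cells stably expressing mouse NPSR, at 37 °C with three mixing cycles after antagonist injection. NPS concentration-response curves were run without and with antagonist at 0.1-10 µM, and pKB with 95% confidence limits was derived from the curve shifts. Mean ± SEM of four separate experiments in duplicate.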

In another assay the target is T7, B2 bradykinin receptor (Homo sapiens, UniProt P30411).
T7 sequence (P30411 whole entry): T2 sequence (whole entry)
The experiment in a line: Antagonist activity at human recombinant bradykinin 2 receptor expressed in CHO cells assessed as inhibition of bradykinin-induced intracellular calcium mobilization. The format is functional, cell-based. The method, boiled down:
as §2

Assay [11] addresses T4, Delta-type opioid receptor. The assay is described as follows: Antagonist activity at human recombinant delta opioid receptor expressed in CHO cells coexpressing alphaqi5 assessed as inhibition of DPDPE-induced intracellular calcium mobilization. The format is functional, cell-based. The method, boiled down: as §2
The target in assay [12] is T8, Proteinase-activated receptor 2 (Homo sapiens, UniProt P55085).
T8 sequence (P55085 whole entry): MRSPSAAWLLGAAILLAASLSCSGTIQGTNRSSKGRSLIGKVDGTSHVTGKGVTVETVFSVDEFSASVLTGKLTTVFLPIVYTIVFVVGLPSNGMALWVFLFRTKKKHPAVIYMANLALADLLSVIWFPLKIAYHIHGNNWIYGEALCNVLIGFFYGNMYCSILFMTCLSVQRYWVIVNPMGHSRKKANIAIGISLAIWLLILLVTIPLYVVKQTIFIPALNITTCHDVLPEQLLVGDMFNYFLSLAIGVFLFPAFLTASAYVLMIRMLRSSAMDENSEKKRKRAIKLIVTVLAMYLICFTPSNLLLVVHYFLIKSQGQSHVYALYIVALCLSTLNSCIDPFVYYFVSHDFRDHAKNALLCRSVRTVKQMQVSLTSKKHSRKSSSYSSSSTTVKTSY
The assay is described as follows: Antagonist activity at human recombinant PAR2 expressed in A549 cells assessed as inhibition of SLIGKV-NH2-induced intracellular calcium mobilization. It is filed as functional, cell-based.

Assay [13] has as its target Proteinase-activated receptor 2 (Homo sapiens) (UniProt P55085). The experiment in a line: Antagonist activity at human recombinant PAR2 expressed in A549 cells assessed as inhibition of SLIGKV-NH2-induced intracellular calcium mobilization at up to 10 uM. The format is functional, cell-based.

Activity calls are given as the source filed them. The calls are words filed in the database; no cut-off is given here. Square brackets hold non-standard residues; d marks the D form. Peptide text beside a SMILES is read from it. dTle = CC(C)(C)[C@@H](N)C(=O)O

T5 sequence (P41145 whole entry): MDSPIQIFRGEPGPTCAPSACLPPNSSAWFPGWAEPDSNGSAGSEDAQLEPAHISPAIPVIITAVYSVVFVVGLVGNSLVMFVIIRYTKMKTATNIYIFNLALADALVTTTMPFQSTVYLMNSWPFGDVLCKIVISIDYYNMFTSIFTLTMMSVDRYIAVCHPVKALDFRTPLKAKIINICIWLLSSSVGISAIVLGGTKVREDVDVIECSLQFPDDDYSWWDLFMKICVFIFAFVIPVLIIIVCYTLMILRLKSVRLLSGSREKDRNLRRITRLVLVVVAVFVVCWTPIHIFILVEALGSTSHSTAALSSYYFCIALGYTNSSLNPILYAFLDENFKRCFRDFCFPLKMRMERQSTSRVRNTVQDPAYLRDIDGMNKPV
T1 sequence (P35372 whole entry): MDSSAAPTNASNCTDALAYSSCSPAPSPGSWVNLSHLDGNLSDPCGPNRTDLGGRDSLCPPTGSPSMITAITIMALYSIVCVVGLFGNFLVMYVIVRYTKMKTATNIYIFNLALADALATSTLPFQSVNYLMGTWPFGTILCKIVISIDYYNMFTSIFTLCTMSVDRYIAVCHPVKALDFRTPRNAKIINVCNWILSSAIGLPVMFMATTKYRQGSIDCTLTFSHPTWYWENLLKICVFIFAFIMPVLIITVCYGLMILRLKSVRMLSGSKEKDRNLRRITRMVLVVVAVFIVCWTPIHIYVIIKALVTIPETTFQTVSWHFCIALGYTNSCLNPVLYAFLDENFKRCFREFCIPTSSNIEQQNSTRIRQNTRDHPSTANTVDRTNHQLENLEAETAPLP
T4 sequence (P41143 whole entry): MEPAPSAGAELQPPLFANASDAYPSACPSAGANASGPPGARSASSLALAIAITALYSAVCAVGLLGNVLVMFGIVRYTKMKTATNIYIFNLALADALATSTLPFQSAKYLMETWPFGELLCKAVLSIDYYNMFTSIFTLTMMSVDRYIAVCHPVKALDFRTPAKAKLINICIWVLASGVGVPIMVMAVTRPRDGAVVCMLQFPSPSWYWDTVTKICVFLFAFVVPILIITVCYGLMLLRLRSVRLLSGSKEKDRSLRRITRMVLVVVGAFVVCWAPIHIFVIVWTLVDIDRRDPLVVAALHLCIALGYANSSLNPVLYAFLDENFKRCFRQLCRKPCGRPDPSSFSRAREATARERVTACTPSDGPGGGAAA
Sequence of Substance-P receptor (P25103 whole entry): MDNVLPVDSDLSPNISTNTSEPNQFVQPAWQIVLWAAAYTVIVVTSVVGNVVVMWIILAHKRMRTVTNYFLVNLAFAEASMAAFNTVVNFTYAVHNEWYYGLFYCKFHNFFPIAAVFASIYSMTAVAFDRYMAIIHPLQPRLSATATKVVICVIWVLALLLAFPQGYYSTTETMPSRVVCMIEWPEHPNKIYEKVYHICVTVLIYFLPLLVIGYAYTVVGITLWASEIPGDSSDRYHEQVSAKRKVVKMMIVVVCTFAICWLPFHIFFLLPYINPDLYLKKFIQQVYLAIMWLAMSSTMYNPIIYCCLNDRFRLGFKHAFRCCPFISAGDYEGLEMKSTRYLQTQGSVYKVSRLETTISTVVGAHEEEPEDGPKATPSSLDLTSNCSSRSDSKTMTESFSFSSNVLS
Sequence of Nociceptin receptor (P41146 whole entry): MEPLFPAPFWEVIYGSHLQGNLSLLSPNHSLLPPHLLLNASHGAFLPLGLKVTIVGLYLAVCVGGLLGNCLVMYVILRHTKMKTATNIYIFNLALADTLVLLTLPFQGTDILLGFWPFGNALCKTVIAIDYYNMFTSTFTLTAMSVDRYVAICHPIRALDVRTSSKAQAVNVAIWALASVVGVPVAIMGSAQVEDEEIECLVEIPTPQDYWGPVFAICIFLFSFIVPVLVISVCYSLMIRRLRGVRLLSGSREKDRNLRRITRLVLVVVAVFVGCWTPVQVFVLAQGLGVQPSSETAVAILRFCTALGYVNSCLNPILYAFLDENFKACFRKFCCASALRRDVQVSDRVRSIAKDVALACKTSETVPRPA

`CSCC[C@H](NC(=O)CNC(=O)[C@@H](NC(=O)CNC(=O)[C@@H](NC(=O)[C@H](NC(=O)[C@H](CC(N)=O)NC(=O)[C@H](CCCNC(=N)N)NC(=O)[C@H](Cc1ccccc1)NC(=O)[C@@H](N)CO)C(C)(C)C)C(C)C)[C@@H](C)O)C(=O)N[C@@H](CCCCN)C(=O)N[C@@H](CCCCN)C(=O)N[C@H](C(=O)N[C@@H](CO)C(=O)N[C@@H](Cc1ccccc1)C(=O)N[C@@H](CCC(N)=O)C(=O)N[C@@H](CCCNC(=N)N)C(=O)N[C@@H](C)C(=O)N[C@@H](CCCCN)C(=O)N[C@@H](CO)C(=O)O)[C@@H](C)O` (H-SFRN[dTle]VGTGMKKTSFQRAKS-OH): the EC50 at Substance-P receptor was 0.049 nM; at Urotensin-2 receptor, 3.47 nM; in assay [7], 2.34 nM; on Nociceptin receptor it was 0.282 nM; at Mu-type opioid receptor [9] it was 11 nM; on B2 bradykinin receptor, 0.0339 nM. Besides, the EC50 in [11] is 1.95 nM; in assay [12] it was 31.6 µM. Also, the Emax at Mu-type opioid receptor [1] was 186%; in assay [2], 115%; in assay [4], 177%; in [5] it was 139%; in assay [8] it was less than 50%; in [13], 445%. Moreover, the Emax result in assay [3] was “inactive”. Moreover, the pKb in assay [6] is 7.06. In addition, the Activity result in [10] is “Dose-dependent effect”.

Values taken from ChEMBL document CHEMBL1136992, “Further studies at neuropeptide s position 5: discovery of novel neuropeptide S receptor antagonists” (J Med Chem, 2009).
